# Measurements taken from ChEMBL document CHEMBL1932940, “Xanthohumol induces apoptosis in human malignant glioblastoma cells by increasing reactive oxygen species and activating MAPK pathways” (J Nat Prod, 2011).
# Activity calls are given as the source filed them. No cut-off for these calls is given here.
# Legend:
# [1] = target: T1, MAP kinase p38 (Homo sapiens) (UniProt O15264+Q15759+Q16539+P53778); test: Induction of p38 phosphorylation in human T98G cells at 20 uM after 30 to 60 mins for 2 hrs by Western blot analysis in presence of 5 mM NAC; format: cell-based
# How it was run: (§1)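 T98G exposed to 20 μM for 5−120 min or 24 h, with or without 5 mM NAC. Lysates (Tris/deoxycholate/SDS/IGEPAL with protease and phosphatase inhibitors) immunoblotted with anti-p-ERK, ERK1/2 (1:1000), p-p38, p38; ECL detection; phospho signals normalized to total ERK1/2 or p38. Three experiments.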
# [2] = test system: T98G; test: Anticancer activity against human T98G cells assessed as decrease in cell viability at 10 uM after 48 hrs by MTT assay; format: functional, cell-based
# How it was run: (§2)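 Cells (T98G, U87-MG, NHA; 3 × 10^4 per well) plated, next day exposed to serial dilutions (1−50 μM) for 48 h at 37 °C, 5% CO2. MTT (5 mg/mL) added for 3 h; crystals solubilized in 50% DMF/20% SDS pH 4.5; OD at 620 nm. Viability = % of DMSO (0.1% final) controls. Means ± SEM, three experiments in triplicate.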
# [3] = target: Mitogen-activated protein kinase 9 (Homo sapiens) (UniProt P45984); test: Induction of JNK phosphorylation in human T98G cells at 20 uM after 30 to 60 mins for 2 hrs by Western blot analysis; format: cell-based
# Chain of Mitogen-activated protein kinase 9 (Homo sapiens) (P45984 whole entry, looked up): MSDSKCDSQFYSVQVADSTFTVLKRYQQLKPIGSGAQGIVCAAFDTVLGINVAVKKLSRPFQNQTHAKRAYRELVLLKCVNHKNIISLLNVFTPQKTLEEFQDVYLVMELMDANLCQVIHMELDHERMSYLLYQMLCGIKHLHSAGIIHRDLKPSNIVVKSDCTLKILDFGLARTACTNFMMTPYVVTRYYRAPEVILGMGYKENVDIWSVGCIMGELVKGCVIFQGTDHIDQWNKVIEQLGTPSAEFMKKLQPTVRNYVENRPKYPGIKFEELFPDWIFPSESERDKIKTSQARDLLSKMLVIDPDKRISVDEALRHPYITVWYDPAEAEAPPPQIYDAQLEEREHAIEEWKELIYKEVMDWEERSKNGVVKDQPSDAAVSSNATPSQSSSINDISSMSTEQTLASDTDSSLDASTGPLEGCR
# [4] = target: T1, MAP kinase p38 (Homo sapiens); test: Induction of p38 phosphorylation in human T98G cells at 20 uM after 30 to 60 mins for 2 hrs by Western blot analysis; format: cell-based; how it was run: as §1
# [5] = test system: U-87MG ATCC; test: Anticancer activity against human U87MG cells assessed as decrease in cell viability at 50 uM after 48 hrs by MTT assay; format: functional, cell-based; how it was run: as §2
# [6] = test system: U-87 MG; test: Induction of cell cycle arrest in human U87MG cells assessed as accumulation at G2/M phase at 1 to 20 uM after 48 hrs by flow cytometric analysis; format: functional, cell-based; conditions: U-87MG ATCC
# How it was run: (§3)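 2 × 10^5 cells per dish exposed 48 h (1−20 μM per legend); harvested, fixed in cold 70% ethanol at −20 °C, stained with propidium iodide plus RNase A (100 U/mL) 30 min at room temperature; percentage in G1, S, G2/M by flow cytometry. Three experiments in triplicate.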
# [7] = test system: T98G; test: Induction of apoptosis in human T98G cells assessed as increase in ROS production at 20 uM after 48 hrs by DCFH-DA staining-based flow cytometric analysis in presence of 10 uM ascorbic acid; format: functional, cell-based
# [8] = test system: T98G; test: Induction of apoptosis in human T98G cells at 20 uM after 48 hrs by flow cytometric analysis pretreated with 5 uM p38 inhibitor SB203580 for 1 hr; format: functional, cell-based
# How it was run: (§4)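 T98G pretreated with PD98059 (20 μM, 30 min), SB203580 (5 μM, 1 h) or SP600125 (5 μM, 1 h), then exposed to 20 μM for 48 h; hypodiploid nuclei quantified by propidium iodide flow cytometry. Means ± SEM, three experiments in triplicate.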
# [9] = test system: T98G; test: Induction of apoptosis in human T98G cells assessed as increase in mitochondrial depolarization at 20 uM after 4 hrs by […] fluorescence analysis; format: functional, cell-based
# How it was run: (§5)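 T98G treated with 20 μM for 4−24 h (NAC 5 mM where stated), then loaded with 5 nM TMRE for 30 min at 37 °C; fluorescence by flow cytometry (FL-2); percentage of cells with depolarized mitochondria reported. Three experiments in triplicate (n = 3 for NAC set).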
# [10] = test system: T98G; test: Induction of apoptosis in human T98G cells assessed as decrease in mitochondrial depolarization at 20 uM after 24 hrs by […] fluorescence analysis in presence of 5 mM NAC; format: functional, cell-based; how it was run: as §5
# [11] = test system: T98G; test: Induction of apoptosis in human T98G cells assessed as increase in subG1 population after 24 to 48 hrs by propidium iodide staining based flow cytometric analysis; format: functional, cell-based
# How it was run: (§6)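 Cells treated 1−50 μM for 24 or 48 h, washed in PBS, resuspended in 0.1% sodium citrate, 0.1% Triton X-100, 50 μg/mL propidium iodide, 30 min at 4 °C in dark. Nuclei analyzed by flow cytometry, DNA on log scale, debris gated out; percent hypodiploid (sub-G1) nuclei reported. Three experiments in triplicate.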
# [12] = test system: T98G; test: Anticancer activity against human T98G cells assessed as decrease in cell viability at 50 uM after 48 hrs by MTT assay; format: functional; how it was run: as §2
# [13] = test system: T98G; test: Induction of apoptosis in human T98G cells assessed as decrease in Bcl-2 expression at 20 uM by Western blot analysis; format: functional, cell-based; conditions: TDE = time-dependent effect
# How it was run: (§7)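 T98G exposed to 20 μM for various times (0−48 h), NAC 5 mM where stated. Total lysates, or digitonin-permeabilized cytosolic and mitochondrial fractions (10000g, 15 min, 4 °C) for cytochrome c, blotted for caspase-3, caspase-9, PARP (1:1000), Bcl-2 (1:500), cytochrome c; β-actin loading control; ECL detection. Three experiments.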
# [14] = target: Mitogen-activated protein kinase; ERK1/ERK2 (Homo sapiens) (UniProt P27361+P28482); test: Induction of Erk1/2 phosphorylation in human T98G cells at 20 uM measured after 24 hrs by Western blot analysis in presence of 5 mM of NAC; format: cell-based; how it was run: as §1
# Chain of Mitogen-activated protein kinase; ERK1/ERK2 (Homo sapiens) (P27361 whole entry, looked up): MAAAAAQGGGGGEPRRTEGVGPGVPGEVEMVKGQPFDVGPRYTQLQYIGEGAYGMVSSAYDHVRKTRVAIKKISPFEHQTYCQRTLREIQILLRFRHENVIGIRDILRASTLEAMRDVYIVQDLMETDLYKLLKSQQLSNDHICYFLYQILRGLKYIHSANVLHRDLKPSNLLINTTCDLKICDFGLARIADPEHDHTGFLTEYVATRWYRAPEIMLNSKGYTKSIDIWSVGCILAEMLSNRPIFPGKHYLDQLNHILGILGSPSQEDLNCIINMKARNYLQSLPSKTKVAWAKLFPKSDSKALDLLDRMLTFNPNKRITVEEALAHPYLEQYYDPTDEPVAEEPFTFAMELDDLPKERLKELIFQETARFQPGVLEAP
# Chain of Mitogen-activated protein kinase; ERK1/ERK2 (Homo sapiens) (P28482 whole entry, looked up): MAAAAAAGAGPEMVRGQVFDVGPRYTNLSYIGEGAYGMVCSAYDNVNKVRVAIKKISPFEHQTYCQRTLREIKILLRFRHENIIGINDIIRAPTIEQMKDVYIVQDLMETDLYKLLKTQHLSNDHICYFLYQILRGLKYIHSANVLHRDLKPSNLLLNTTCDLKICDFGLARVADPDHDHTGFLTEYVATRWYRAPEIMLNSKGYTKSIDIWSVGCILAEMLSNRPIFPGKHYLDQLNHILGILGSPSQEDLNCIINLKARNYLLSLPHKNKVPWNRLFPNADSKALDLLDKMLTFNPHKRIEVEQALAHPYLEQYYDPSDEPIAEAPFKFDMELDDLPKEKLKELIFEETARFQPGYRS
# [15] = test system: T98G; test: Induction of apoptosis in human T98G cells assessed as increase in ROS production at 20 uM after 24 hrs by DCFH-DA staining-based flow cytometric analysis in presence of 5 mM NAC; format: functional, cell-based
# How it was run: (§8)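 T98G incubated with 20 μM, with or without 5 mM NAC pretreatment, for 5−120 min or 24 h; washed, resuspended at 2 × 10^5 cells/mL in HBSS with 10 μM DCFH-DA, 20 min at 37 °C; DCF fluorescence read by flow cytometry (FL1), also viewed by fluorescence microscopy.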
# [16] = test system: U-87 MG; test: Induction of apoptosis in human U87MG cells at 50 uM after 48 hrs by propidium iodide staining based flow cytometric analysis; format: functional, cell-based; conditions: U-87MG ATCC; how it was run: as §6
# [17] = test system: T98G; test: Induction of apoptosis in human T98G cells assessed as increase in cytosolic cytochrome c release at 20 uM after 8 hrs by Western blot analysis; format: functional, cell-based; how it was run: as §7
# [18] = test system: T98G; test: Induction of apoptosis in human T98G cells assessed as increase in ROS production at 20 uM measured every 5 mins for 5 to 120 mins by DCFH-DA staining-based flow cytometric analysis in presence of 5 mM NAC; format: functional, cell-based; how it was run: as §8
# [19] = test system: T98G; test: Induction of apoptosis in human T98G cells at 20 uM after 48 hrs by flow cytometric analysis pretreated with 5 uM JNK inhibitor SP600125 for 1 hr; format: functional, cell-based; how it was run: as §4
# [20] = Cytotoxicity against normal human astrocytes assessed as decrease in cell viability after 48 hrs by MTT assay; format: cell-based; conditions: astrocyte; how it was run: as §2
# [21] = test system: U-87 MG; test: Induction of cell cycle arrest in human U87MG cells assessed as accumulation at G0/G1 phase at 1 to 20 uM after 48 hrs by flow cytometric analysis; format: functional, cell-based; conditions: U-87MG ATCC; how it was run: as §3
# [22] = test system: T98G; test: Induction of apoptosis in human T98G cells assessed as increase in ROS production at 20 uM after 24 hrs by DCFH-DA staining-based flow cytometric analysis; format: functional, cell-based; how it was run: as §8
# [23] = test system: T98G; test: Anticancer activity against human T98G cells assessed as decrease in cell viability at 20 uM after 48 hrs by MTT assay; format: functional, cell-based; how it was run: as §2
smiles,measurement,setting,value
COc1cc(O)c(CC=C(C)C)c(O)c1C(=O)/C=C/c1ccc(O)cc1 [XANTHOHUMOL],Activity,[1],inactive
same,Activity,[2],Active
same,Activity,[3],inactive
same,Activity,[4],Active
same,Activity,[5],Active
same,Activity,[6],inactive
same,Activity,[7],inactive
same,Activity,[8],inactive
same,Activity,[9],Active
same,Activity,[10],inactive
same,Activity,[11],Dose-dependent effect
same,Activity,[12],70%
same,Activity,[13],tde
same,Activity,[14],inactive
same,Activity,[15],inactive
same,Activity,[16],Active
same,Activity,[17],Active
same,Activity,[18],inactive
same,Activity,[19],Active
same,Activity,[20],Non-toxic
same,Activity,[21],inactive
same,Activity,[22],Active
same,Activity,[23],Active
